In publication PMC9727797 (Molecular Biology of the Cell, 2022):

Assays:
[1] = target: T1, Eg5 (Homo sapiens, UniProt P52732); assay: Microtubule gliding assay, Eg5; type: biochemical; conditions: 24 µM Munesib-1 or 100 µM Fift-IN
T1 sequence (P52732 1-1056): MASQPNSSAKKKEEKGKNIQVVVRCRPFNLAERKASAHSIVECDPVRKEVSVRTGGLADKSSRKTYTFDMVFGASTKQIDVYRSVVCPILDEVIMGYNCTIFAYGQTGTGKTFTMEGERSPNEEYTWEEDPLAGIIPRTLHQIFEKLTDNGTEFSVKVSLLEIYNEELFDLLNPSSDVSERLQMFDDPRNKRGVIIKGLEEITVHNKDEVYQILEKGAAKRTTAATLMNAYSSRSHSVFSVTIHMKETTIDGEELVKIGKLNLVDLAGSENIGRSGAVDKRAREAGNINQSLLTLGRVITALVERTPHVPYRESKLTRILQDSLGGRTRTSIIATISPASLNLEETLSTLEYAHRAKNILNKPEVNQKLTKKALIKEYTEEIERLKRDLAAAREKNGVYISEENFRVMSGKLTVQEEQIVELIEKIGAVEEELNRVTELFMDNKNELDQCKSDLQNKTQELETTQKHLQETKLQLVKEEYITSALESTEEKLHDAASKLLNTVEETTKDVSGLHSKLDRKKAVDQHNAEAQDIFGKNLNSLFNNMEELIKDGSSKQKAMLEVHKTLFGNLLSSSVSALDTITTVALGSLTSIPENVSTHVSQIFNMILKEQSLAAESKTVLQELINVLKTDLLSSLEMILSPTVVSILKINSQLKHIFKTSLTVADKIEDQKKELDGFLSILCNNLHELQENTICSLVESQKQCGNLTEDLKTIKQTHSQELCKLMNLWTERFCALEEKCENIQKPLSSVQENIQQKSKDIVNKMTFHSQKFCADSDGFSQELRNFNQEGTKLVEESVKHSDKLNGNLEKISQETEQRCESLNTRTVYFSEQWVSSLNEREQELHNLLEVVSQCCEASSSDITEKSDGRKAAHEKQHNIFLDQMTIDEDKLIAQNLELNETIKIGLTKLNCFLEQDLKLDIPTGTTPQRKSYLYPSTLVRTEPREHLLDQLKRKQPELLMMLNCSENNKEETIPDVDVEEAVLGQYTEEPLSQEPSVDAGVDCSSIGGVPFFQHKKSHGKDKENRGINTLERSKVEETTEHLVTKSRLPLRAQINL
Procedure, shortened: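 Gliding assays with other motors used His6-Eg5, His6-EGFP-HSET or K560 (truncated kinesin-1), with test compound at 24 µM or 100 µM. Frames were captured every 5 s for 1 min at 100×. Velocity was the distance travelled in 1 min, from ≥15 microtubules at each of three locations (n ≥ 50 per slide).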

[2] = Precipitation observed in culture media; type: physicochemical

COC(=O)c1ccc2c(c1)N(C)S(=O)(=O)c1cnc(SC)nc1-2 [Munesib-1, Methyl 6-methyl-2-(methylthio)-6H-benzo[c]pyrimido[4,5-e][1,2]thiazine-8-carboxylate 5,5-dioxide]
inhibition of microtubule gliding, Eg5 [1]: neither substantially inhibited
solubility observation [2]: often precipitated in culture media
